From ChEMBL document CHEMBL2407036, “Flow Synthesis and Biological Studies of an Analgesic Adamantane Derivative That Inhibits P2X7-Evoked Glutamate Release” (ACS Med Chem Lett, 2013)
Values belong to the compound of their own block, whether it stands above or below them. Activity calls are given as the source filed them.

Tests used:
Mus musculus [1] = assay: Analgesic activity in Swiss albino mouse assessed as inhibition of acetic acid-induced abdominal contraction at 20 to 60 mg/kg, po measured after 30 mins; format: functional, organism-based; conditions: Abdominal cavity
[2] = target: T1, P2X purinoceptor 7 (Rattus norvegicus) (UniProt Q64663); assay: Agonist activity at P2X7 in Sprague-Dawley rat synaptosome assessed as [3H]D-aspartate efflux at 100 uM for 120 secs by liquid scintillation counting; conditions: Brain
T1 sequence (whole entry): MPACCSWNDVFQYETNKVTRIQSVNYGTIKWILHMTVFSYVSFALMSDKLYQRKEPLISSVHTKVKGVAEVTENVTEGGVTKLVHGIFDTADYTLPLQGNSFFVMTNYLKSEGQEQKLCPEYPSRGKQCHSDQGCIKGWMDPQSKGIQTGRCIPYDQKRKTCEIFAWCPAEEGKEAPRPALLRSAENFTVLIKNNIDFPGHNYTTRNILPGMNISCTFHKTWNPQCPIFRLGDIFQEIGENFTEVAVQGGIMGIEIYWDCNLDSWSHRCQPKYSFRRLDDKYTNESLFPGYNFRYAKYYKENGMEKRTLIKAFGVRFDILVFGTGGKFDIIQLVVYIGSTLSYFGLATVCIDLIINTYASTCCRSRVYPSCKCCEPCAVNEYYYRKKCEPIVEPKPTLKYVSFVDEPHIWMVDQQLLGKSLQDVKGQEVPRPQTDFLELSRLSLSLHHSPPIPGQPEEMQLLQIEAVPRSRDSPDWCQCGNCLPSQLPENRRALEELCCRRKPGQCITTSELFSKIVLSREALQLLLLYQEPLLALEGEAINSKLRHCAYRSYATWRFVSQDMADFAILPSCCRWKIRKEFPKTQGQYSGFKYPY

[3] = target: T1, P2X purinoceptor 7 (Rattus norvegicus); assay: Antagonist activity at P2X7 in Sprague-Dawley rat synaptosome assessed as inhibition of BzATP-induced [3H]D-aspartate efflux preincubated at 10 uM for 8 mins by liquid scintillation counting in absence of extracellular Ca2+; conditions: Brain
Summary of the method: (§1)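 Purified rat cerebrocortical synaptosomes loaded with [3H]D-aspartate and superfused. 100 μM BzATP added for 120 s. Compound added 8 min before BzATP. Ca2+-free conditions used medium with 0.5 mM EGTA, added 18 min before BzATP. Log concentration–response for inhibition of evoked efflux. Mean ± SEM of 3−12 independent experiments in triplicate.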

[4] = target: T1, P2X purinoceptor 7 (Rattus norvegicus); assay: Antagonist activity at P2X7 in Sprague-Dawley rat synaptosome assessed as inhibition of BzATP-induced [3H]D-aspartate efflux preincubated at 10 uM for 8 mins by liquid scintillation counting; conditions: Brain; summary of the method: as §1
[5] = target: Prostaglandin G/H synthase 1 (Homo sapiens) (UniProt P23219); assay: Inhibition of COX-1 (unknown origin)
[6] = target: T2, Prostaglandin G/H synthase 2 (Homo sapiens) (UniProt P35354); assay: Inhibition of COX-2 (unknown origin)
T2 sequence (whole entry): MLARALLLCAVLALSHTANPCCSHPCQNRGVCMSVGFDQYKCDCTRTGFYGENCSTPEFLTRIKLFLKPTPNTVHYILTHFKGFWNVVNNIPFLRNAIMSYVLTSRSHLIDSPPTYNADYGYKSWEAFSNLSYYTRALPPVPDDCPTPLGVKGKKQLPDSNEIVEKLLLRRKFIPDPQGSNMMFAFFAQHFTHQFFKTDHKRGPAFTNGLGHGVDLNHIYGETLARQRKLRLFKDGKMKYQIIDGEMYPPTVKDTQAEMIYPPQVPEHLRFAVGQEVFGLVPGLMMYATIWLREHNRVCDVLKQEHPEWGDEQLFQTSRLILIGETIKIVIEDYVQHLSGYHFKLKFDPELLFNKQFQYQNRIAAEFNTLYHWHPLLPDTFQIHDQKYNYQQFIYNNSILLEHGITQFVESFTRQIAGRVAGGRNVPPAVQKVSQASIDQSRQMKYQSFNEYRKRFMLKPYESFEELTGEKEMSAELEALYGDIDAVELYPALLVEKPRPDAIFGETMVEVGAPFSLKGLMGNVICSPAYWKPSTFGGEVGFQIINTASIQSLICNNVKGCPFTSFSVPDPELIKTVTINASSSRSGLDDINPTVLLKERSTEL

Rattus norvegicus [7] = organism: Rattus norvegicus; assay: Inhibition of K+ depolarization-induced [3H]D-aspartate efflux in Sprague-Dawley rat synaptosome preincubated at 50 uM for 8 mins by liquid scintillation counting; format: functional, tissue-based; conditions: Brain
Summary of the method: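 Purified rat cerebrocortical synaptosomes were loaded with [3H]D-aspartate and superfused. Compound was added 8 min before K+ depolarization, which was applied as KCl for 120 s during superfusion. Evoked tritium efflux was measured. Data are mean ± SEM of 3–12 independent experiments in triplicate.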

P2X purinoceptor 7 = target: T3, P2X purinoceptor 7 (Rattus norvegicus, UniProt Q64663); assay: Antagonist activity at P2X7 in Sprague-Dawley rat synaptosome assessed as inhibition of BzATP-induced [3H]D-aspartate efflux compound preincubated for 8 mins by liquid scintillation counting; design: species or system Brain; summary of the method: as §1
T3 sequence (Q64663 whole entry): T1 sequence (whole entry)

Rattus norvegicus [8] = assay: Antinociceptive activity against carrageenan-induced paw edema in rat assessed as paw edema volume at 20 mg/kg, po measured after 30 mins (reference value: 2.71+/- 0.08 ml); format: functional
Rattus norvegicus [9] = assay: Antinociceptive activity against carrageenan-induced paw edema in rat assessed as paw edema volume at 10 mg/kg, po measured after 30 mins (reference value: 2.71+/- 0.08 ml); format: functional
Rattus norvegicus [10] = assay: Antinociceptive activity against carrageenan-induced paw edema in rat assessed as paw edema volume at 3 mg/kg, po measured after 30 mins (reference value: 2.71+/- 0.08 ml); format: functional
Rattus norvegicus [11] = assay: Antinociceptive activity against carrageenan-induced hyperalgesia in rat assessed as paw pressure at 20 mg/kg, po measured after 90 mins (reference value: 34.8 +/- 3.1 g); format: functional
Summary of the method: (§2)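 Rats received intraplantar carrageenan before oral dosing. Paw-pressure withdrawal threshold (g) was measured before treatment and at 15, 30, 60 and 90 min after it. Carrageenan-injected rats given vehicle served as reference, with saline-injected rats as a further control.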

Rattus norvegicus [12] = assay: Antinociceptive activity against carrageenan-induced hyperalgesia in rat assessed as paw pressure at 10 mg/kg, po measured after 90 mins (reference value: 34.8 +/- 3.1 g); format: functional; summary of the method: as §2
Rattus norvegicus [13] = assay: Antinociceptive activity against carrageenan-induced hyperalgesia in rat assessed as paw pressure at 3 mg/kg, po measured after 90 mins (reference value: 34.8 +/- 3.1 g); format: functional; summary of the method: as §2
Rattus norvegicus [14] = assay: Antinociceptive activity against carrageenan-induced hyperalgesia in rat assessed as paw pressure at 20 mg/kg, po measured after 60 mins (reference value: 31.8 +/- 2.2 g); format: functional; summary of the method: as §2
Rattus norvegicus [15] = assay: Antinociceptive activity against carrageenan-induced hyperalgesia in rat assessed as paw pressure at 10 mg/kg, po measured after 60 mins (reference value: 31.8 +/- 2.2 g); format: functional; summary of the method: as §2
Rattus norvegicus [16] = assay: Antinociceptive activity against carrageenan-induced hyperalgesia in rat assessed as paw pressure at 3 mg/kg, po measured after 60 mins (reference value: 31.8 +/- 2.2 g); format: functional; summary of the method: as §2
Rattus norvegicus [17] = assay: Antinociceptive activity against carrageenan-induced hyperalgesia in rat assessed as paw pressure at 20 mg/kg, po measured after 30 mins (reference value: 30.6 +/- 3.2 g); format: functional; summary of the method: as §2
Rattus norvegicus [18] = assay: Antinociceptive activity against carrageenan-induced hyperalgesia in rat assessed as paw pressure at 10 mg/kg, po measured after 30 mins (reference value: 30.6 +/- 3.2 g); format: functional; summary of the method: as §2
Rattus norvegicus [19] = assay: Antinociceptive activity against carrageenan-induced hyperalgesia in rat assessed as paw pressure at 3 mg/kg, po measured after 30 mins (reference value: 30.6 +/- 3.2 g); format: functional; summary of the method: as §2
Rattus norvegicus [20] = assay: Antinociceptive activity against carrageenan-induced hyperalgesia in rat assessed as paw pressure at 20 mg/kg, po measured after 15 mins (reference value: 32.8 +/- 2.9 g); format: functional; summary of the method: as §2
Rattus norvegicus [21] = assay: Antinociceptive activity against carrageenan-induced hyperalgesia in rat assessed as paw pressure at 10 mg/kg, po measured after 15 mins (reference value: 32.8 +/- 2.9 g); format: functional; summary of the method: as §2
Rattus norvegicus [22] = assay: Antinociceptive activity against carrageenan-induced hyperalgesia in rat assessed as paw pressure at 3 mg/kg, po measured after 15 mins (reference value: 32.8 +/- 2.9 g); format: functional; summary of the method: as §2
Mus musculus [23] = assay: Analgesic activity in Swiss albino mouse assessed as inhibition of acetic acid-induced abdominal contraction at 10 mg/kg, po measured after 30 mins in presence of SR-141716A; format: functional, organism-based; design: dose 10 mg/kg; conditions: Abdominal cavity
Mus musculus [24] = assay: Analgesic activity in Swiss albino mouse assessed as inhibition of acetic acid-induced abdominal contraction at 10 mg/kg, po measured after 30 mins in presence of naxolone; format: functional, organism-based; design: dose 10 mg/kg; conditions: Abdominal cavity
Mus musculus [25] = assay: Analgesic activity in Swiss albino mouse assessed as inhibition of acetic acid-induced abdominal contraction at 3 mg/kg, po measured after 30 mins; format: functional, organism-based; design: dose 3 mg/kg; conditions: Abdominal cavity
Summary of the method: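 Writhing was induced in Swiss albino mice with 0.6% acetic acid. Drugs were given p.o. 30 min before the test. Writhes were counted at 30 and 60 min and compared with vehicle-treated controls.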

[26] = target: T1, P2X purinoceptor 7 (Rattus norvegicus); conditions: Brain, 50 uM
[27] = target: T1, P2X purinoceptor 7 (Rattus norvegicus); conditions: Brain, 50 uM; remark: listed apart in the source
[28] = target: T1, P2X purinoceptor 7 (Rattus norvegicus); conditions: Brain, 50 uM; remark: listed apart in the source

Prostaglandin G/H synthase 1 (Homo sapiens), sequence (P23219 whole entry): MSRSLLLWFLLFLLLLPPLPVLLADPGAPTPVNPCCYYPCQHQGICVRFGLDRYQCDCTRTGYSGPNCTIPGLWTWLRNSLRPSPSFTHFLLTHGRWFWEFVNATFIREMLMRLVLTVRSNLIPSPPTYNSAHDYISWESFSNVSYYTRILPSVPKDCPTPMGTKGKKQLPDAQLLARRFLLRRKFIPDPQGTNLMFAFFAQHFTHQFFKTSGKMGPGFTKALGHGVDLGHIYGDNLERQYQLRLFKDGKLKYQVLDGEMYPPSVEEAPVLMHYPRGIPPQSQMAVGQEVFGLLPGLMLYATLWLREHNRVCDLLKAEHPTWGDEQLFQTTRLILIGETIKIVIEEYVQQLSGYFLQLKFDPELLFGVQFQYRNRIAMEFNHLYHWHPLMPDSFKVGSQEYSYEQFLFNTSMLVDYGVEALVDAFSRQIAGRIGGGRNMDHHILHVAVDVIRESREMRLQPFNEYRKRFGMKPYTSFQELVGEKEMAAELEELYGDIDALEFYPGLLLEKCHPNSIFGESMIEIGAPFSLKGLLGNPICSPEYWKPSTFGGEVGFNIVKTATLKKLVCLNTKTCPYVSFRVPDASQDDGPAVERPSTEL

SMILES: O=C(NC1(C(=O)NCCc2c[nH]cn2)C2CC3CC(C2)CC1C3)c1ccccc1 (centres undefined)
inhibition (Mus musculus [1]): Active

Activity [2]: Active
SMILES: Nc1ncnc2c1ncn2[C@@H]1O[C@H](COP(=O)(O)OP(=O)(O)OP(=O)(O)O)[C@@H](OC(=O)c2ccc(C(=O)c3ccccc3)cc2)[C@H]1O

inhibition [3]: Active
inhibition [4]: Active
SMILES: Clc1cccc(-c2nnnn2Cc2cccnc2)c1Cl

SMILES: O=C(NC1(C(=O)NC2CC2)C2CC3CC(C2)CC1C3)c1ccccc1 (centres undefined)
inhibition [5]: inactive
inhibition [6]: inactive
inhibition (Rattus norvegicus [7]): inactive
IC50 (P2X purinoceptor 7): 7.7 µM
Activity (Rattus norvegicus [8]): 2.1 mL
Activity (Rattus norvegicus [9]): 2.06 mL
Activity (Rattus norvegicus [10]): 2.53 mL
Activity (Rattus norvegicus [11]): 33.6 g
Activity (Rattus norvegicus [12]): 38.2 g
Activity (Rattus norvegicus [13]): 36.9 g
Activity (Rattus norvegicus [14]): 48.3 g
Activity (Rattus norvegicus [15]): 43.4 g
Activity (Rattus norvegicus [16]): 35.6 g
Activity (Rattus norvegicus [17]): 53.9 g
Activity (Rattus norvegicus [18]): 52.7 g
Activity (Rattus norvegicus [19]): 40.8 g
Activity (Rattus norvegicus [20]): 48.4 g
Activity (Rattus norvegicus [21]): 44.2 g
Activity (Rattus norvegicus [22]): 39.1 g
inhibition (Mus musculus [23]): Active
inhibition (Mus musculus [24]): Active
inhibition (Mus musculus [25]): Active
inhibition [26]: inactive
inhibition [27]: Active
inhibition [28]: inactive
